Experimental data as given in ChEMBL document CHEMBL4024781, “Comprehensive Synthesis of Amino Acid-Derived Thiazole Peptidomimetic Analogues to Understand the Enigmatic Drug/Substrate-Binding Site of P-Glycoprotein” (J Med Chem, 2018).

How the values were obtained:
P-gp (ABCB1) [1] = target: T1, P-gp (ABCB1) (Homo sapiens, UniProt P08183); test: Activation of human P-gp expressed in high five insect cell membrane vesicles by measuring the vanadate-sensitive ATPase activity of P-gp at 0.05 uM preincubated for 5 mins in the presence of sodium orthovanadate measured after 20 mins by colorimetric method; settings: read-out: Activity
P-gp (ABCB1) [2] = target: T1, P-gp (ABCB1); test: Activation of human P-gp expressed in high five insect cell membrane vesicles by measuring the vanadate-sensitive ATPase activity of P-gp at 0.5 uM preincubated for 5 mins in the presence of sodium orthovanadate measured after 20 mins by colorimetric method; settings: read-out: Activity
P-gp (ABCB1) [3] = target: T1, P-gp (ABCB1); test: Inhibition of human P-gp expressed in high five insect cell membrane vesicles by measuring the vanadate-sensitive ATPase activity of P-gp at 0.5 uM preincubated for 5 mins in the presence of sodium orthovanadate measured after 20 mins by colorimetric method
P-gp (ABCB1) [4] = target: T1, P-gp (ABCB1); test: Inhibition of human P-gp expressed in high five insect cell membrane vesicles by measuring the vanadate-sensitive ATPase activity of P-gp at 2.5 uM preincubated for 5 mins in the presence of sodium orthovanadate measured after 20 mins by colorimetric method
[5] = Cytotoxicity in P-gp tranfected HEK293 cells assessed as cell survival at 10 uM after 72 hrs by MTT assay; type: ADME, cell-based; settings: human, P-gp transfected HEK293 cells
Outline: (§1)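 HEK293 cells stably transfected with empty pcDNA3.1 vector or ABCB1 vector, kept in DMEM with 10% FBS, 1% penicillin/streptomycin, and 2 mg/mL G418 at 37°C in 5% CO2. Cells were seeded at 5000/well, and after 24 h treated with test compound alone, diluted from 10 mM DMSO stocks into medium. After 72 h, viability was read by MTT (4 mg/mL, 4 h), with formazan dissolved in DMSO and absorbance read at 570 nm.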

[6] = Cytotoxicity in parental HEK293-pcDNA 3.1 transfected cells assessed as cell survival at 10 uM after 72 hrs by MTT assay; type: cell-based; settings: human, parental HEK293 cells transfected with pcDNA 3.1; outline: as §1
P-gp (ABCB1) [7] = target: T1, P-gp (ABCB1); test: Activation of human P-gp expressed in high five insect cell membrane vesicles by measuring the vanadate-sensitive ATPase activity of P-gp at 2.5 uM preincubated for 5 mins in the presence of sodium orthovanadate measured after 20 mins by colorimetric method; settings: read-out: Activity
HEK293 = test: Potentiation of paclitaxel-induced cytotoxicity against parental HEK293-pcDNA 3.1 transfected cells assessed as fold reduction in paclitaxel IC50 at 10 uM pre-incubated for 1 hr before paclitaxel addition and measured after 72 hrs by MTT assay; type: functional, Homo sapiens
Outline: (§2)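 HEK293 cells stably transfected with ABCB1 or empty pcDNA3.1 vector, kept in G418. Seeded at 5000/well and grown 24 h, then given modulator at 10 μM for 1 h before serially diluted paclitaxel (up to 10 μM). MTT read at 570 nm after 72 h. Paclitaxel IC50 from four experiments in triplicate. Fold resistance = IC50 with modulator ÷ IC50 of paclitaxel alone in vector-control cells.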

[8] = target: ATP-dependent translocase ABCB1 (Homo sapiens, UniProt P08183); test: Inhibition of human P-gp transfected in HEK293 cells assessed as potentiation of paclitaxel-induced cytotoxicity by measuring fold reduction in paclitaxel IC50 at 10 uM pre-incubated for 1 hr before paclitaxel addition and measured after 72 hrs by MTT assay; type: cell-based; settings: hek293, 72 h; outline: as §2
CYP3A4 [9] = target: T2, CYP3A4 (Homo sapiens, UniProt P08684); test: Inhibition of CYP3A4 (unknown origin) at 50 uM by fluorescence based-vivid CYP450 green screening kit based assay; type: ADME
CYP3A4 [10] = target: T2, CYP3A4; test: Inhibition of CYP3A4 (unknown origin) at 25 uM by fluorescence based-vivid CYP450 green screening kit based assay; type: ADME
P-gp (ABCB1) [11] = target: T1, P-gp (ABCB1); test: Inhibition of human P-gp expressed in high five insect cell membrane vesicles by measuring the vanadate-sensitive ATPase activity of P-gp at 0.05 uM preincubated for 5 mins in the presence of sodium orthovanadate measured after 20 mins by colorimetric method

T2 sequence (P08684 whole entry): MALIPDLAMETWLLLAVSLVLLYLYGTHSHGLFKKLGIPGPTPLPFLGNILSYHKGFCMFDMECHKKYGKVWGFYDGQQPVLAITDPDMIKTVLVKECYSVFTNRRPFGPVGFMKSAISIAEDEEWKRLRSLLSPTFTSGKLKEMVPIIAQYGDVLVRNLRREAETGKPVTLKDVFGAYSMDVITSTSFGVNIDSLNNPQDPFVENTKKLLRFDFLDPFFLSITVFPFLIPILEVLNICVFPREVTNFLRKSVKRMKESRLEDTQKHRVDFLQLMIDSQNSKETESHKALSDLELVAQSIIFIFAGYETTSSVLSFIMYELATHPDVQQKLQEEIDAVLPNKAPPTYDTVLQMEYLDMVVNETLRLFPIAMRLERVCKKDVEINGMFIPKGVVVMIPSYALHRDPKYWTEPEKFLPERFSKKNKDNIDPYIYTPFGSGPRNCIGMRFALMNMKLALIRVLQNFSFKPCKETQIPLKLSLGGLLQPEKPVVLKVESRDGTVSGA
T1 sequence (P08183 whole entry): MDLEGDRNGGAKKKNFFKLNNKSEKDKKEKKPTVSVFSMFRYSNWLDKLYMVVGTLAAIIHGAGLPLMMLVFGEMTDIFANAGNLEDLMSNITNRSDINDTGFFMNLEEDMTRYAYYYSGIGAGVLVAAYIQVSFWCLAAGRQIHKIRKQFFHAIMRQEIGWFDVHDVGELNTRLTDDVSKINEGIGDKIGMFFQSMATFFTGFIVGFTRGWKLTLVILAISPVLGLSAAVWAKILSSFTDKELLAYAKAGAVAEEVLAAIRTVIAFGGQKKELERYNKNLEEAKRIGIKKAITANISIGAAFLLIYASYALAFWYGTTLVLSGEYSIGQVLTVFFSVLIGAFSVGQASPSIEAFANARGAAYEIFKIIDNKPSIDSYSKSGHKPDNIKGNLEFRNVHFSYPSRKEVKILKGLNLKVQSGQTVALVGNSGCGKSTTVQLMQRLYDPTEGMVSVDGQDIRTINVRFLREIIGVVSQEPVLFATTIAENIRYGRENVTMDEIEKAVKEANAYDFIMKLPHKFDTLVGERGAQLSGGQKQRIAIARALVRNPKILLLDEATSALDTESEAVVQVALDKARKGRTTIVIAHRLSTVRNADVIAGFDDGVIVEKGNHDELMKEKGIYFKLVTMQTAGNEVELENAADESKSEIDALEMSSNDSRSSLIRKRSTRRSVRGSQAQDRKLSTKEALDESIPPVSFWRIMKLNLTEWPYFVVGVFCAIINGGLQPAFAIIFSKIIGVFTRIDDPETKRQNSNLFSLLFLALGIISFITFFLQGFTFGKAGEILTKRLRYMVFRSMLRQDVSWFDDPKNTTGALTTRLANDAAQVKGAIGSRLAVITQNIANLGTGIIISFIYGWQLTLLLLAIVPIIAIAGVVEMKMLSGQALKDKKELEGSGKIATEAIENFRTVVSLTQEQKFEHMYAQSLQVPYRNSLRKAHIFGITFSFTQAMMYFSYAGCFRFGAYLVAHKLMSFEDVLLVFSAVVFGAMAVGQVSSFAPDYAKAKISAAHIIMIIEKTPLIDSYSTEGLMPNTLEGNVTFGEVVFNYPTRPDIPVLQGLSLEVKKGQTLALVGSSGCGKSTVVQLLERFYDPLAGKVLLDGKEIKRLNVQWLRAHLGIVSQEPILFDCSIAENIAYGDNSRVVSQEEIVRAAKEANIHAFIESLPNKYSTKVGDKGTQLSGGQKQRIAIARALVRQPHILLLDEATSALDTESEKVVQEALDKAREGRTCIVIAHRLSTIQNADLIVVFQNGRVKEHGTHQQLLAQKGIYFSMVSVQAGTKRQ
Sequence of ATP-dependent translocase ABCB1 (P08183 whole entry): as above

| Structure (SMILES) | activity at 20 min, 0.5 µM (P-gp (ABCB1) [2]) | activity at 20 min, 2.5 µM (P-gp (ABCB1) [7]) | also measured |
| --- | --- | --- | --- |
| COc1cc(C(=O)N[C@H](c2nc(C(=O)Nc3ccccc3NC(=O)c3ccccc3)cs2)C(C)C)cc(OC)c1OC | 52% | – | activity at 20 min, 0.05 µM (P-gp (ABCB1) [1]): ≤ 10% |
| COc1cc(C(=O)N[C@H](c2nc(C(=O)Nc3ccccc3Cc3ccccc3)cs2)C(C)C)cc(OC)c1OC | 112% | – | activity at 20 min, 0.05 µM (P-gp (ABCB1) [1]): 15% |
| COc1cc(C(=O)N[C@H](c2nc(C(=S)NC3CCC(F)(F)CC3)cs2)C(C)C)cc(OC)c1OC | – | – | inhibition at 20 min, 0.5 µM (P-gp (ABCB1) [3]): 37.4%; inhibition at 20 min, 2.5 µM (P-gp (ABCB1) [4]): 25.9% |
| CC(C)[C@H](NC(=O)C1CCC(F)(F)CC1)c1nc(C(=O)NC2CCC(F)(F)CC2)cs1 | ≤ 10% | – | inhibition at 20 min, 2.5 µM (P-gp (ABCB1) [4]): 16.4% |
| COc1cc(C(=O)N[C@H](c2nc(C(=O)Nc3ccccc3C(=O)c3ccc(Br)cc3)cs2)C(C)C)cc(OC)c1OC | 149% | – | activity at 20 min, 0.05 µM (P-gp (ABCB1) [1]): 309% |
| O[C@@H](COc1cccc2ncccc12)CN1CCN([C@@H]2c3ccccc3[C@@H]3[C@H](c4ccccc42)C3(F)F)CC1 [ZOSUQUIDAR] | – | – | viability at 72 h, 10 µM [5]: > 80%; viability at 72 h, 10 µM [6]: > 80% |
| COc1cc(C(=O)NC(c2nc(C(=O)NC3CCC(C(F)(F)F)CC3)cs2)C(C)C)cc(OC)c1OC (stereo unspecified) | ≤ 10% | – | inhibition at 20 min, 2.5 µM (P-gp (ABCB1) [4]): 21.7% |
| COc1cc(C(=O)N[C@H](c2nc(C(=O)NCC3CCC(F)(F)CC3)cs2)C(C)C)cc(OC)c1OC | – | 20.7% | inhibition at 20 min, 0.5 µM (P-gp (ABCB1) [3]): 27% |
| CC(C)[C@H](NC(=O)c1cc(F)c(F)c(F)c1)c1nc(C(=O)NC2CCC(F)(F)CC2)cs1 | – | – | inhibition at 20 min, 0.5 µM (P-gp (ABCB1) [3]): 16.6%; inhibition at 20 min, 2.5 µM (P-gp (ABCB1) [4]): 23.3% |
| COc1cc(C(=O)N[C@H](c2nc(C(=O)N3CCC(F)(F)CC3)cs2)C(C)C)cc(OC)c1OC | 40.9% | 55.9% | – |
| COc1cc(C(=S)N[C@H](c2nc(C(=S)NC3CCCCC3)cs2)C(C)C)cc(OC)c1OC | 65% | 92% | – |
| COc1cc(C(=O)N[C@H](c2nc(C(=O)Nc3cccc(C(=O)c4ccccc4)c3)cs2)C(C)C)cc(OC)c1OC | 143% | – | activity at 20 min, 0.05 µM (P-gp (ABCB1) [1]): 13% |
| COc1cc(C(=O)N[C@H](c2nc(C(=O)NC3CC3)cs2)C(C)C)cc(OC)c1OC | ≤ 10% | – | activity at 20 min, 0.05 µM (P-gp (ABCB1) [1]): ≤ 10% |
| COc1cc(C(=O)NC(Cc2ccc(O)cc2)c2nc(C(=O)NC3CCC(F)(F)CC3)cs2)cc(OC)c1OC (stereo unspecified) | – | – | inhibition at 20 min, 0.5 µM (P-gp (ABCB1) [3]): 22.4%; inhibition at 20 min, 2.5 µM (P-gp (ABCB1) [4]): 23% |
| COc1cc(C(=O)N[C@H](c2nc(C(=O)NCC3CCNCC3)cs2)C(C)C)cc(OC)c1OC | 23% | ≤ 10% | – |
| COc1cc(C(=O)N[C@H](c2nc(C(=O)NC3CCN(c4ncccn4)CC3)cs2)C(C)C)cc(OC)c1OC | 17.1% | 83% | – |
| COc1cc(C(=O)N[C@H](c2nc(C(=O)N3CCC(N)CC3)cs2)C(C)C)cc(OC)c1OC | 45.4% | ≤ 10% | – |
| CC(C)[C@H](NC(=O)c1ccc(N=[N+]=[N-])cc1)c1nc(C(=O)Nc2ccccc2C(=O)c2ccccc2)cs1 | 135% | 164% | – |
| COc1cc(C(=O)N[C@H](c2nc(C(=O)Nc3cc(F)c(F)c(F)c3)cs2)C(C)C)cc(OC)c1OC | 57% | 176% | – |

| Structure (SMILES) | activity at 20 min, 0.5 µM (P-gp (ABCB1) [2]) | activity at 20 min, 2.5 µM (P-gp (ABCB1) [7]) | also measured |
| --- | --- | --- | --- |
| COc1cc(C(=O)N[C@H](c2nc(C(=O)NCCCC(F)(F)F)cs2)C(C)C)cc(OC)c1OC | 17.1% | 77.3% | – |
| COc1ccc(CCN(C)CCCC(C#N)(c2ccc(OC)c(OC)c2)C(C)C)cc1OC (stereo unspecified) | – | – | viability at 72 h, 10 µM [5]: > 80%; viability at 72 h, 10 µM [6]: > 80%; fold change (FC) (HEK293): 0.9 |
| COc1cc(C(=O)Nc2nc(C(=O)NC3CCC(F)(F)CC3)cs2)cc(OC)c1OC | 53.9% | 60.2% | – |
| CC(C)[C@H](NC(=O)c1cccc(N)c1)c1nc(C(=O)Nc2ccccc2C(=O)c2ccccc2)cs1 | 308% | – | viability at 72 h, 10 µM [5]: > 80%; activity at 20 min, 0.05 µM (P-gp (ABCB1) [1]): 376%; viability at 72 h, 10 µM [6]: > 80%; fold change (FC) [8]: 17.9; inhibition at 50 µM (CYP3A4 [9]): 83.3%; inhibition at 25 µM (CYP3A4 [10]): 43.6%; fold change (FC) (HEK293): 0.5 |
| COc1cc(C(=O)N[C@H](c2nc(C(=O)N3CCC(N4CCCCC4)CC3)cs2)C(C)C)cc(OC)c1OC | 37.2% | 47.2% | – |
| COc1cc(C(=O)N[C@H](c2nc(C(=O)N[C@@H]3CCCc4ccccc43)cs2)C(C)C)cc(OC)c1OC | 33.9% | 31.3% | viability at 72 h, 10 µM [5]: > 80%; viability at 72 h, 10 µM [6]: > 80%; fold change (FC) [8]: 2.9; fold change (FC) (HEK293): 1.4 |
| COc1cc(C(=O)N[C@H](c2nc(C(=O)NC3CCC(C)(C)CC3)cs2)C(C)C)cc(OC)c1OC | ≤ 10% | 34.3% | – |
| COc1cc(C(=O)N[C@H](c2nc(C(=O)NC3CCCC3)cs2)C(C)C)cc(OC)c1OC | ≤ 10% | ≤ 10% | – |
| COc1cc(C(=O)N[C@H](c2nc(C(=O)Nc3ccccc3Oc3ccccc3)cs2)C(C)C)cc(OC)c1OC | 88% | – | activity at 20 min, 0.05 µM (P-gp (ABCB1) [1]): ≤ 10% |
| COc1cc(C(=O)N[C@H](c2nc(C(=O)NC3CCOCC3)cs2)C(C)C)cc(OC)c1OC | 26.9% | ≤ 10% | – |
| COc1cc(C(=O)N[C@H](c2nc(C(=O)NC3CCCCC3)cs2)C(C)C)cc(OC)c1OC | – | – | inhibition at 20 min, 0.5 µM (P-gp (ABCB1) [3]): 18%; viability at 72 h, 10 µM [5]: > 80%; inhibition at 20 min, 0.05 µM (P-gp (ABCB1) [11]): 20%; viability at 72 h, 10 µM [6]: > 80%; fold change (FC) [8]: 0.6; inhibition at 50 µM (CYP3A4 [9]): 52%; inhibition at 25 µM (CYP3A4 [10]): 7.03%; fold change (FC) (HEK293): 1 |
| COc1cc(C(=O)NC(CC(C)C)c2nc(C(=O)NC3CCC(F)(F)CC3)cs2)cc(OC)c1OC (stereo unspecified) | 16% | 68% | – |
| COc1cc(NC(=O)c2csc([C@@H](NC(=O)c3ccccc3C(=O)c3ccccc3)C(C)C)n2)cc(OC)c1OC | 46% | – | activity at 20 min, 0.05 µM (P-gp (ABCB1) [1]): ≤ 10% |
| CC(C)[C@H](NC(=O)c1ccc(N=[N+]=[N-])cc1)c1nc(C(=O)Nc2ccccc2C(=O)c2ccc(Br)cc2)cs1 | 99.4% | 84.7% | – |
| COc1cc(C(=O)N[C@H](c2nc(C(=O)Nc3ccccc3C(=O)Nc3ccccc3)cs2)C(C)C)cc(OC)c1OC | 142% | – | activity at 20 min, 0.05 µM (P-gp (ABCB1) [1]): 21% |
| COc1cc(C(=O)N[C@H](c2nc(C(=O)NC34CC5CC(CC(C5)C3)C4)cs2)C(C)C)cc(OC)c1OC | ≤ 10% | – | activity at 20 min, 0.05 µM (P-gp (ABCB1) [1]): ≤ 10% |
| COc1cc(C(=O)N[C@H](c2nc(C(=O)NC3CCNCC3)cs2)C(C)C)cc(OC)c1OC | 46.3% | 14.5% | – |
| COc1cc(C(=O)N[C@H](c2nc(C(=O)NC3CCC3)cs2)C(C)C)cc(OC)c1OC | 25.3% | ≤ 10% | – |
